# Compound activity as filed in PubChem BioAssay.
# An excerpt weighted towards active compounds, which were near 9.3% of everything screened.
# PostGolgi ctrl = yeast control strain growth, post-Golgi counter-screen; efflux-deficient yeast background strain, growth absorbance A615, 16 h; inhibition, % at 10 µM; hit rate 5% among 98,000
# PostGolgi yeast = growth inhibition of a yeast mutant, post-Golgi transport screen | inhibition, % at 10 µM | post-Golgi transport phenotypic cell assay | hit rate 0.9% among 98,000;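 note: yeast cells grown in 1536-well plates; yeast grown about 18 h at 30C before absorbance read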
# Ecoli tolC = blocks growth of E. coli BW25113 tolC mutant. OD615. growth inhibition, % at 10 µM (by protocol). hit rate 2.2% among 65,000;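 active = growth inhibition at or above a cutoff equal to the mean over every tested compound plus 3 SD, cut at about 60% in these data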;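 note: growth measured after 20 h incubation at 37 °C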
#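 Material: E. coli BW25113 ΔtolC::kan, tolC deletion mutant strain. Measure: percent growth inhibition. Schedule: 37 °C, 20 h exposure. Doses: single-point testing at 10 µM. Signal: A615 absorbance measurement. Buffer or medium: kanamycin-containing LB broth (50 µg/mL).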
# D1 allo mod = D1 dopamine receptor (human) allosteric modulation; P21728; B-score at 10 µM; HEK293 D1, CRE-luciferase, dopamine EC30 potentiation; actives deviate in either direction; hit rate 5.9% among 58,000;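 active = luminescence count or its row- and column-corrected plate score outside the 99.7% band of the plate's sample wells, on either side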
# Target sequence (P21728 whole entry, looked up): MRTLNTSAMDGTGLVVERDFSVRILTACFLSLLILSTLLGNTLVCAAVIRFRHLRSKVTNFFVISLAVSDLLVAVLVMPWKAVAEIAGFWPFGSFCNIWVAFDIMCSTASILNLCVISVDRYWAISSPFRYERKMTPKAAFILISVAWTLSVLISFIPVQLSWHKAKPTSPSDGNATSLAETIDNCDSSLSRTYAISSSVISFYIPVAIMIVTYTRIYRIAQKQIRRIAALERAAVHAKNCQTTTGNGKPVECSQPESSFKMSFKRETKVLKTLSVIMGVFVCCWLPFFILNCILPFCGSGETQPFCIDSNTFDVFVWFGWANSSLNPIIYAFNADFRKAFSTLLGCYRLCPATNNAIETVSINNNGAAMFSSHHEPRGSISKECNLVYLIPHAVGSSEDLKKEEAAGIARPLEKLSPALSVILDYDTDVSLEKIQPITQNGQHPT
# hDAT+cocaine = changed human dopamine transporter uptake under cocaine IC80; LLC-PK1 hDAT cells, [14C]-dopamine uptake with cocaine IC80; actives deviate in either direction; B-score at 10 µM; hit rate 1.3% among 110,000;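 active = Z score or B-score, a plate-position-corrected score, falls beyond the plate's 99.7% confidence bounds, in either direction; inactive = both scores lie inside the 99.7% bounds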
# Ecoli WT expand = blocks growth of wild type E. coli BW25113; OD600 absorbance; growth inhibition, % at 100 µM; hit rate 0.15% among 98,000; AID 710;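 active = growth inhibition above about 50% at one test dose, limit read from the data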;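 note: growth measured after 20 h incubation at 37 °C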
# D1 mod confirm = confirmation of human D1 dopamine receptor allosteric modulators. shares compounds with D1 allo mod. HEK293 D1 CRE-luciferase, dopamine EC30 potentiation; active compounds read high. luminescence at 10 µM. hit rate 88% among 2,200;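 active = luminescence in either of two replicates above the same-plate mean plus 3 SD of the low-dose dopamine control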
# D1 no dopamine = activates D1 CRE-luciferase signal without dopamine present; hit rate 0.8% among 1,900; HEK293 D1 CRE-luciferase, luminescence, no dopamine; active compounds read high; luminescence at 10 µM; shares compounds with D1 allo mod; in the data active = luminescence above about 3900
# Isoprot counter = alters isoproterenol CRE-luciferase response in HEK293 cells | shares compounds with D1 allo mod | HEK293 D1 CRE-luciferase, isoproterenol EC30 counter-screen | calls only at 10 µM | hit rate 63% among 2,200 | AID 647;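 active = luminescence in either replicate above plate mean of wells with a partly effective reference agonist dose plus 3 SD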;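 note: isoproterenol raises cAMP through native beta-adrenoceptor Gs so signal bypasses D1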
# Hits are given with their value; - = inactive; . = no result given; + = active, no number. Cut-off read from the data, not from the text of the source, unless noted: active = inhibition above about 30%; inactive = the rest.
SMILES,PostGolgi ctrl,PostGolgi yeast,Ecoli tolC,D1 allo mod,hDAT+cocaine,Ecoli WT expand,D1 mod confirm,D1 no dopamine,Isoprot counter
Cc1c(Br)c([N+](=O)[O-])nn1CC(=O)NCc1cccnc1,-,-,.,.,-,-,.,.,.
C=C1C(=O)[C@@]23[C@H](O)C[C@@H]4C(C)(C)CC[C@H](O)[C@@]4(C)[C@@H]2CC[C@@H]1[C@H]3O,.,.,.,.,-,.,.,.,.
CCc1nc(NCc2ccccn2)c2oc3ccccc3c2n1,-,-,-,.,-,-,.,.,.
N#Cc1c2n(c3c(=O)n(Cc4ccccc4Cl)cnc13)CCCC2,-,-,-,3.38,-,-,9264,-,+
COc1cccc(-c2nc(CS(=O)(=O)CC(=O)NCCCN3CCc4ccccc4C3)c(C)o2)c1,-,-,-,-,-,-,.,.,.
Cc1cc2nc(-c3ccco3)cc(C(F)(F)F)n2n1,-,-,-,31.8,-,-,22332,.,+
COc1ccc(C)cc1NC(=O)CSc1nnc(-c2ccc(OC)c(OC)c2)n1N,-,-,-,22.3,-,-,18440,-,+
COc1ccc(Cc2nc(N)nc(N)n2)cc1,.,.,.,.,-,.,.,.,.
N#CC1=C(N)OC2=C(C(=O)CCC2)C1CCc1ccccc1 (stereo not drawn),-,-,-,6.4,-,-,7756,.,-
CCOc1ccccc1NC(=O)Cn1nnc(-c2ccc(OCC)c(OCC)c2)n1,-,-,-,29,-,-,19636,-,+
CC(C)CCNC(=O)C(NS(=O)(=O)c1ccc2c(c1)c(=O)n(C)c(=O)n2C)c1ccccc1 (stereo not drawn),-,-,.,.,.,-,.,.,.
COc1ccccc1C(=O)Nc1cc(Cl)ccc1O,-,-,-,.,-,-,.,.,.
O=C(CN1CCN(c2ccccn2)CC1)Nc1ccccc1,-,-,.,.,-,-,.,.,.
CC(C)Nc1nc(NC(C)C)nc(Oc2ccc(/C=N/O)cc2)n1,-,-,-,5.3,-,-,6456,.,-
Nc1nc(CN2CCN(c3ccccn3)CC2)nc(Nc2ccc(Cl)cc2)n1,-,-,-,4.3,-,-,6700,-,-
N#Cc1nc(Cc2ccccc2)oc1NCc1ccccc1Cl,46.0,-,92.6,11.7,.,-,11100,-,+
O=C(NCCOC(=O)c1ccncc1)c1ccccc1,-,-,-,-,-,-,.,.,.
c1ccc2c(c1)nc(NCC1CCCO1)c1nnnn12 (stereo not drawn),-,-,-,2.94,-,-,9992,-,-
COc1ccc(F)cc1S(=O)(=O)NC1CCCC1,-,-,.,.,-,-,.,.,.
CC(=O)c1ccc(N2CCCCCC2)c(F)c1,-,-,-,2.7,-,-,-,-,-
O=C(O)c1ccc2noc(-c3ccccc3)c2c1,-,-,-,3,-,-,-,-,-
Fc1ccc(/C=N/n2c(-c3cccs3)n[nH]c2=S)cc1,-,-,.,.,-,-,.,.,.
Cc1ccc(CNC(=O)C2CCC(=O)N2C2CCCCC2)cc1 (stereo not drawn),-,-,-,-,-,-,.,.,.
CSc1ccccc1-n1nnnc1SCc1ccccc1,-,-,-,3.8,-,-,7588,.,-
CCc1c(C)c(C#N)c2nc3ccccc3n2c1N(C)C,-,-,-,4.9,-,-,9428,-,+
CCOc1ccc(OCC)c(-c2c(=O)n(OCc3ccc(C(C)(C)C)cc3)c3ccccc3[n+]2[O-])c1,-,-,.,.,-,-,.,.,.
CCOC(=O)c1oc2ccc(Br)cc2c1NC(=O)CN1CCN(C)CC1,-,-,-,5.7,-,-,5896,-,-
O=C(NC1CCCC1)C1CCCN1C(=O)Nc1ccc(Cl)cc1 (stereo not drawn),-,-,-,-,-,-,.,.,.
